# From PubChem BioAssay
# Most compounds without a hit are left out; they make up all but 2% or so of the library.
# STAT3 act: increases IL-6 driven STAT3 reporter signal; U3A cells, IL-6 STAT3-luciferase reporter, luminescence; 100% = signal with IL-6 EC80 alone; activation (% of control), % at 5.6 µM; 190,000 tested, 0.91% active; AID 871;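 active = activation above the screen-wide mean of compound activation plus 3 SD, cut at about 130% in these data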;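 note: 0% = background luminescence of wells with medium and substrate only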
#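 Material: STAT1-lacking human U3A cells, STAT3 luciferase reporter | Benchmarks: IL-6-only wells as 100% reference | Probe or stimulus: IL-6 (33 ng/mL) | Timing: Compound 1 h, then IL-6 6 h at 37 °C | Detection: Luminescence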
# STAT3 inh: inhibitors of IL-6 induced STAT3 signaling. inhibition, % at 5.5 µM. 190,000 tested, 0.89% active. AID 862. U3A cells, IL-6 STAT3-luciferase reporter, luminescence; host cell line lacks STAT1;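 active = inhibition above the mean inhibition across all screened compounds plus 3 SD, cut at about 44% in these data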;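 note: 0% = DMSO only wells and 100% = 100 µM nifuroxazide control wells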
# HSP90 refold inh: inhibitors of HSP90 luciferase refolding in rabbit reticulocyte lysate; luciferase refolding luminescence, 3 h; inhibition, % at 5.6 µM; 290,000 tested, 0.91% active;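 active = inhibition above the screen-wide mean plus 3 SD, computed separately per campaign, cut at about 16% in these data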;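 note: 0% = DMSO wells and 100% = 60 µM geldanamycin wells; inhibitors lower the luminescence because luciferase stays unfolded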
# STAT1 blocker: reduces IFN-gamma driven STAT1 reporter signal; NIH 3T3 STAT1-luciferase reporter, luminescence; 200,000 tested, 0.35% active; inhibition, % at 5.5 µM; AID 920;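 active = inhibition above a set limit, the mean inhibition across all tested compounds plus 3 SD, cut at about 34% in these data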;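 note: 0% = IFN-gamma with DMSO and 100% = IFN-gamma with 300 µM nifuroxazide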
# * = called active by the depositor; . = no result given.
SMILES,STAT3 act,STAT3 inh,HSP90 refold inh,STAT1 blocker
O=C(O)COCc1nc2ccccc2s1,.,.,3.8,.
COc1ccc(C(=O)Nc2nnc(Cc3ccccc3)s2)c(OC)c1,.,.,-1.4,.
CC(C)(C)N(Cc1ccccc1)C(=O)COC(=O)CN1C(=O)NC2(CCCC2)C1=O,.,.,0.0,.
CN=C1S/C(=C\c2cn(CC(=O)OC)c3ccccc23)C(=O)N1C,134.9*,-42.1,-0.9,-9.4
Cc1ccc(-c2cc(N)n(Cc3ccc(Cl)cc3)n2)cc1,66.8,45.5*,3.8,11.8
CC(=O)Nc1ccc(N=Cc2c(O)c(C(=O)Nc3ccccc3)cc3ccccc23)cc1,144.9*,-45.8,2.0,11.5
CCC(NC(=O)Nc1nnc(C(F)(F)F)s1)(C(F)(F)F)C(F)(F)F,21.3,99.2*,-0.7,61.0*
COc1ccc(/C=C/C2=CCN(Cc3ccc(OC)cc3)CC2)cc1,133.5*,-36.8,1.0,6.0
O=C(Nc1nc2ccccc2s1)c1cnccn1,69.4,36.0,6.0,-17.8
CC(=O)Nc1ccc(S(=O)(=O)N2CCN(C(=O)c3ncoc3-c3ccc(C)cc3)CC2)cc1,.,.,11.2,.
CC(C)c1ccc(S(=O)(=O)/N=C2/C=C(Sc3ncn[nH]3)C(=O)c3ccccc32)cc1,151.7*,-59.2,59.6*,11.2
COc1ccccc1-c1nc(-c2ccc(Br)cc2)no1,135.1*,-37.5,1.8,-35.9
COc1ccc(-c2cn3c(C)c(C(=O)Nc4cc(NC(C)=O)ccc4OC)sc3n2)cc1,90.0,15.0,54.1*,8.5
Cc1cc(Cl)ccc1NNC(=O)CCc1ccccc1,.,.,4.1,.
c1ccc(Oc2ncnc3oc(-c4ccccc4)cc23)cc1,96.8,5.6,-9.6,-3.0
C/C(=N\NC(=O)c1ccccc1NC(=O)c1ccc(Cl)cc1)c1ccncc1,7.6,105.8*,51.6*,96.4*
Cc1ccc(-c2cc3nc(C)cc(C)n3n2)cc1,151.6*,-51.1,0.6,-37.2
Oc1ccccc1NCC(O)Cn1ccc2ccccc21 (configuration not stated),134.5*,-35.4,-0.7,-1.8
COc1ccc(CNC(=O)C(c2ccncc2)N(C(=O)Cc2cccs2)c2ccccc2)cc1 (configuration not stated),104.5,-4.9,1.3,-6.7
Cn1c2c(c(=O)n(C)c1=O)C(C(F)(F)F)(C(F)(F)F)N=C(c1ccc(Cl)cc1)N2,30.8,89.4*,0.9,70.6*
CCC1(c2ccccc2)NC(=O)N(Cc2ccc(C(=O)OC)cc2)C1=O (configuration not stated),101.1,-1.8,-1.2,1.4
C[C@@H](NC(=O)[C@@H]1Cc2ccccc2CN1)C(=O)NCc1ccco1,.,.,-2.6,.
Cc1cc(C(=O)N/N=C/c2c(C)nn(-c3ccccc3)c2Cl)n[nH]1,.,.,0.7,.
COCCn1c(=NC(=O)c2ccc(S(=O)(=O)N3CCc4ccccc4C3)cc2)sc2cc(S(N)(=O)=O)ccc21,135.2*,-28.6,-1.1,-2.8
Cc1ccccc1-n1ncc2c1CC(C)(C)CC2NC(=O)CCC(F)(F)F (configuration not stated),.,.,-0.6,.
SMILES,STAT3 act,STAT3 inh,HSP90 refold inh,STAT1 blocker
CCc1ccc(/C=C/C(=O)C2C(=O)c3ccccc3C2=O)cc1,61.8,51.6*,3.9,38.7*
COc1ccc(C2=NC(c3ccccc3)CO2)cc1 (configuration not stated),73.9,28.3,16.2*,-47.0
COc1ccc(C(=O)NC(Nc2ccc(C)cc2)C(Cl)(Cl)Cl)cc1 (configuration not stated),72.9,32.0,5.6,22.1
CC(C)S(=O)(=O)C1=NSC2=NC(=O)/C(=C\c3ccc(-c4ccccc4)o3)C(=N)N21,90.2,9.4,1.0,1.7
CCCN1CC(=O)N2C(c3cccc(OC)c3OC)c3[nH]c4ccccc4c3C[C@H]2C1=O (some centres not stated),.,.,4.9,.
N#Cc1c(NC(=O)c2ccccc2Cl)n(Cc2ccccc2)c2nc3ccccc3nc12,98.4,1.3,5.5,0.8
CCC(=O)Nc1nc(C)c(-c2csc(Nc3ccccn3)n2)s1,104.8,-0.9,-7.0,-64.1
O=c1c2ccccc2cnn1CCOc1ccccc1,22.4,89.9*,68.3*,43.6*
COc1ccc(NC(=O)c2ccc(N(C)S(C)(=O)=O)cc2)cc1OC,96.6,5.4,-0.3,-5.4
CSc1ccc(/C=N/NC(=O)c2cccc(O)c2)cc1,65.4,47.2*,5.7,3.9
COc1ccc2c(c1OC)C(=O)N1c3ccccc3C(=O)N(c3ccccc3)C21 (configuration not stated),61.4,49.0*,2.6,52.8*
Cc1nn(-c2ccccc2)c(C)c1/C=C/C(=O)OCC(=O)NC1CCS(=O)(=O)C1 (configuration not stated),101.1,3.9,2.1,-17.2
COc1ccc(C(=O)NCCn2cc(SCC(=O)NCc3ccco3)c3ccccc32)cc1,98.0,6.5,59.4*,-6.4
CCCCNC(=S)N(CCCN(C)C)Cc1cc2cc3c(cc2[nH]c1=O)OCO3,.,.,11.7,.
CCc1sc(C(=O)Nc2cccnc2)cc1Br,.,.,-1.1,.
Cc1cc(N=Cc2c(O)ccc3ccccc23)no1,134.8*,-34.0,7.1,9.8
Cc1ccc(CCNC(=O)CCc2nc3ccccc3[nH]2)cc1,99.9,-2.4,-1.1,10.0
O=[N+]([O-])c1ccc(C2Nc3cccc4cccc(c34)N2)cc1,134.5*,-35.7,3.2,-3.4
Cc1onc(-c2c(F)cccc2Cl)c1C(=O)N1CCN(c2ncc(Br)cn2)CC1,.,.,-1.4,.
